Data reported in ChEMBL document CHEMBL3992557, “Synthesis and biological evaluation of novel N3-substituted dihydropyrimidine derivatives as T-type calcium channel blockers and their efficacy as analgesics in mouse models of inflammatory pain” (Bioorg Med Chem, 2017).
Calls of active or inactive are those of the source.

Assays:
[1] = target: T1, Voltage-dependent T-type calcium channel subunit alpha-1H (Homo sapiens, UniProt O95180); test: Inhibition of GFP-fused Cav3.2-alpha1 (unknown origin) expressed in human tsA-201 cells at 10 uM at holding potential of -110 mV by whole cell patch clamp method relative to control; type: cell-based
T1 sequence (O95180 whole entry, the tested form may be a part): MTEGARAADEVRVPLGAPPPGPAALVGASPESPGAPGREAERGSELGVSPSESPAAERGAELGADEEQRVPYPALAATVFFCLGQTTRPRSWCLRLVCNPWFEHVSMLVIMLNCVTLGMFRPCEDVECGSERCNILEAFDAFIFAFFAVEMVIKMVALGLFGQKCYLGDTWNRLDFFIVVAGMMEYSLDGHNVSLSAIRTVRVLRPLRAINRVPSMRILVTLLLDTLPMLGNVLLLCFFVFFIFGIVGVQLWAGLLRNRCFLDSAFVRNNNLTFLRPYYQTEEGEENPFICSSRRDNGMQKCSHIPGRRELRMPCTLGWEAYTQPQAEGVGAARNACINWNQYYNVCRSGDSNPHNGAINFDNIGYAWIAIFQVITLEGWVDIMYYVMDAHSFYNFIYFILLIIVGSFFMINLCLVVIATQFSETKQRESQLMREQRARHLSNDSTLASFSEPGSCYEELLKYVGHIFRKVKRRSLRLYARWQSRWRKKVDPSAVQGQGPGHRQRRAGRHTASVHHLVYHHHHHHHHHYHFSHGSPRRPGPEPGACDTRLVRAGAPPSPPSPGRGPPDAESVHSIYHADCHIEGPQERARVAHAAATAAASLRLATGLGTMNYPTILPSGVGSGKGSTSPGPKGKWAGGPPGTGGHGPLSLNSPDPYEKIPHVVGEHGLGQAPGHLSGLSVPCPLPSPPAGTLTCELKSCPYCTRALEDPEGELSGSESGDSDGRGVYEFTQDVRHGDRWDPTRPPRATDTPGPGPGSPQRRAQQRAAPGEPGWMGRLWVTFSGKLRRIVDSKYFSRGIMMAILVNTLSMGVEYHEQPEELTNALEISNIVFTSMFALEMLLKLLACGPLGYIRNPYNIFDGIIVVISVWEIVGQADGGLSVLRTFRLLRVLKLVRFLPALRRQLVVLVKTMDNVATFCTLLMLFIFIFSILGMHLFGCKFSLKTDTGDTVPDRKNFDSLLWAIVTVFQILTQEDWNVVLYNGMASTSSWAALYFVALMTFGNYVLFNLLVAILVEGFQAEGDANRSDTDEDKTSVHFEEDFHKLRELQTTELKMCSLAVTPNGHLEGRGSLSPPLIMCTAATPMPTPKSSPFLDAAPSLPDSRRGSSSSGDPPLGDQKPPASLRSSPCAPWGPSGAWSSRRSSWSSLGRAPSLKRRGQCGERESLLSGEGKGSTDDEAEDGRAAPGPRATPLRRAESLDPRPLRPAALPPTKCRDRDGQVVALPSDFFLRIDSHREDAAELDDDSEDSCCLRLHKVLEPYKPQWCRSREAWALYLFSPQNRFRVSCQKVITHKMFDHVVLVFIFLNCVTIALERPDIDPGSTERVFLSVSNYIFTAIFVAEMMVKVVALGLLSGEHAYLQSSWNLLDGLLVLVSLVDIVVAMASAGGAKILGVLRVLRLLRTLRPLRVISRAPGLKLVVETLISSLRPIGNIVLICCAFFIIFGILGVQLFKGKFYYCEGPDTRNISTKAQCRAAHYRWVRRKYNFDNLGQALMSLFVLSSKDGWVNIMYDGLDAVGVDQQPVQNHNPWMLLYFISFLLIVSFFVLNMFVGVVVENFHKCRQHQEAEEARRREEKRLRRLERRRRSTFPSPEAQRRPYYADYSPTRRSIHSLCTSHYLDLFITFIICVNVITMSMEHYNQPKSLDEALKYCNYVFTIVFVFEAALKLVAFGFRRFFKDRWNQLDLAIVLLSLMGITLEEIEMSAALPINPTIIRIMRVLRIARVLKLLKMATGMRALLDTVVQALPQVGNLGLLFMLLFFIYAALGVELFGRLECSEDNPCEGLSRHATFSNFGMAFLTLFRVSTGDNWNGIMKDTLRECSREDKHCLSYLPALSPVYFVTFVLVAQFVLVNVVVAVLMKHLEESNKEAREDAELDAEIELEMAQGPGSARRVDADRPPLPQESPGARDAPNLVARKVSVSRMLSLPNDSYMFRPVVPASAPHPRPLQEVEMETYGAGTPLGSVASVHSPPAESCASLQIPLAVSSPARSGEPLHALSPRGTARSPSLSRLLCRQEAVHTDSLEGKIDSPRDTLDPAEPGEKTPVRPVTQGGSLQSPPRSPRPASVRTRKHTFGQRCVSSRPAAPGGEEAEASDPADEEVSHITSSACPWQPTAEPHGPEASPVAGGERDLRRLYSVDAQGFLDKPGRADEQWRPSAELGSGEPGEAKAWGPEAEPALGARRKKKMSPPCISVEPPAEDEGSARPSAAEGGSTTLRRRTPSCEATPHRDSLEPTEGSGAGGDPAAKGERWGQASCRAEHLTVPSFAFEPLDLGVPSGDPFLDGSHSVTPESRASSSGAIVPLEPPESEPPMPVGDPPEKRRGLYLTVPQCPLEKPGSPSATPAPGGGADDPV
Procedure, shortened: (§1)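 HEK tsA-201 cells transfected by calcium phosphate with channel DNA plus GFP marker, moved to 30°C at 16-18 h, recorded two days later. Whole-cell patch clamp used Ba2+ (20 mM) external solution, pH 7.4, with CsCl-based internal solution. Recordings were P/4 leak-subtracted, 10 kHz sampling. Compound at 10 µM, DMSO ≤0.1% final, reported as % current inhibition. Cav2.2 n=3.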

[2] = target: Voltage-dependent L-type calcium channel subunit alpha-1C (Rattus norvegicus, UniProt P22002); test: (§2) Inhibition of GFP-fused rat Cav1.2 expressed in human tsA-201 cells co-expressing Cavbeta1b/Cavalpha2delta1 assessed as tonic block at 10 uM at holding potential of -90 mV by whole cell patch clamp method relative to control; type: cell-based; conditions: 10 µM
Sequence of Voltage-dependent L-type calcium channel subunit alpha-1C (P22002 whole entry, the tested form may be a part): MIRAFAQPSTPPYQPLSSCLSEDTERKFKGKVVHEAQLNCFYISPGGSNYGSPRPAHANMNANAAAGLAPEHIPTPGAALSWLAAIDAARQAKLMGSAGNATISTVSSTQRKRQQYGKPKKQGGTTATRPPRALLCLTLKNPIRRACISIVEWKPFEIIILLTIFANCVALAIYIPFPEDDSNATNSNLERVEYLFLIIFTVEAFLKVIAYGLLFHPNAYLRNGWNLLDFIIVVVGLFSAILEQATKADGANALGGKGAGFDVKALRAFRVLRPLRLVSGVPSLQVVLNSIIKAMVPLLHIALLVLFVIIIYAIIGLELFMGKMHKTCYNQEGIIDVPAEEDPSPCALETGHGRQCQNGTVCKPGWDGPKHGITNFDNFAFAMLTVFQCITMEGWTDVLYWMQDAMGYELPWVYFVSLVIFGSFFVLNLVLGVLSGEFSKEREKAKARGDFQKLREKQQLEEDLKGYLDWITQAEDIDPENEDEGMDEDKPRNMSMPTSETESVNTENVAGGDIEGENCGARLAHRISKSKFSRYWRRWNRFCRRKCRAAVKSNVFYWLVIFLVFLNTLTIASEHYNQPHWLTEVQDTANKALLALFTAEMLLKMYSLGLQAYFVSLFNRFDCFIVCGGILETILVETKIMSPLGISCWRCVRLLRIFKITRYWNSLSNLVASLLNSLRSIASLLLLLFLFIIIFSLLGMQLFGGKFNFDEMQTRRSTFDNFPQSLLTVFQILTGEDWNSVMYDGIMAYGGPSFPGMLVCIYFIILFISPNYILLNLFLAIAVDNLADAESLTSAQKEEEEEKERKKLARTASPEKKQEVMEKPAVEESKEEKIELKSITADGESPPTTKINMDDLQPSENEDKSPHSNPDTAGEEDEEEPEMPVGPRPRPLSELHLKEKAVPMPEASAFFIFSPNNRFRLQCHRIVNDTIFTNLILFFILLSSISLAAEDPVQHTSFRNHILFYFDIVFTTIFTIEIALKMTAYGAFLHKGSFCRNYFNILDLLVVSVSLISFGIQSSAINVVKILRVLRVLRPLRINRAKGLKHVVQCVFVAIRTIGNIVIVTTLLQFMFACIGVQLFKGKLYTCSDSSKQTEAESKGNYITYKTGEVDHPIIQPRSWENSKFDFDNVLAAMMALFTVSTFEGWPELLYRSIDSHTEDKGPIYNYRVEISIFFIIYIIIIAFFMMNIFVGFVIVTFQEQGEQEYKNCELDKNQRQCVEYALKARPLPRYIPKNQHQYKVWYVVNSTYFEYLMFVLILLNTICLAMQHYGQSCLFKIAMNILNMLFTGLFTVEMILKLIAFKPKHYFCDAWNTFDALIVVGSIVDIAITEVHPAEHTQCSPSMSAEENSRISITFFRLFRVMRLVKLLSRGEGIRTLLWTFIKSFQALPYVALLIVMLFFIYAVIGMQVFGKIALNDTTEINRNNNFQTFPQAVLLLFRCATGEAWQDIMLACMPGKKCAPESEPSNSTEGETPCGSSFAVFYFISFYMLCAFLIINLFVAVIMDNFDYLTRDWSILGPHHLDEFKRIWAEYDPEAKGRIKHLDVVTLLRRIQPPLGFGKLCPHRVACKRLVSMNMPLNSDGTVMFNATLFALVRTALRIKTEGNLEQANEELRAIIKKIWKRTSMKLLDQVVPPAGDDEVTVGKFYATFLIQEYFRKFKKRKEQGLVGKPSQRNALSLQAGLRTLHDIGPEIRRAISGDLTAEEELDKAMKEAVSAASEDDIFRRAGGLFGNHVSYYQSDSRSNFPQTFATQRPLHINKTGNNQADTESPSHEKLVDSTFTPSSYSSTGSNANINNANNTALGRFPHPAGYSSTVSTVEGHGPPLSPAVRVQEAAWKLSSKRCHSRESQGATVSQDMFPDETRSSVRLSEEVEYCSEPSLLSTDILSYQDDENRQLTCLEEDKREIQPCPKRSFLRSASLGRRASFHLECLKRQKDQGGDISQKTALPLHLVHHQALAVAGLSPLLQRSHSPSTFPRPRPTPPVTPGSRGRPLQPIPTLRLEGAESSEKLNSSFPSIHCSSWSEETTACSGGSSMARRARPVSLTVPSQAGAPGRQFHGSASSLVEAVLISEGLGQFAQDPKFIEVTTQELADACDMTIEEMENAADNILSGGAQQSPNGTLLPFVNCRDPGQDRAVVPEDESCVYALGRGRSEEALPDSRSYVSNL
Procedure, shortened: (§3)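 tsA-201 cells were co-transfected with rat Cav1.2 plus Cavβ1b and Cavα2δ1 (5 µg each) and a GFP marker, then kept 2 days (30°C after 16-18 h). Whole-cell patch clamp used 20 mM BaCl2 bath, P/4 leak correction, 10 kHz sampling. Tonic resting-state block at 10 µM was given as % current inhibition. Final DMSO ≤0.1%.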

[3] = target: Cav1.2 (voltage-dependent L-type calcium channel subunit alpha-1C) (Rattus norvegicus, UniProt P22002); test: as §2; type: cell-based; procedure, shortened: as §3
Sequence of Cav1.2 (voltage-dependent L-type calcium channel subunit alpha-1C) (P22002 whole entry, the tested form may be a part): as above

[4] = target: T1, Voltage-dependent T-type calcium channel subunit alpha-1H; test: Inhibition of GFP-fused Cav3.2-alpha1 (unknown origin) expressed in human tsA-201 cells at holding potential of -110 mV by whole cell patch clamp method; type: cell-based
Procedure, shortened: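 tsA-201 cells transiently expressing Cav3.2 α1 plus GFP were recorded by whole-cell patch clamp with 20 mM Ba2+ as charge carrier and P/4 leak subtraction. A dose-response curve was fitted to give IC50, n=3 cells per dose. Final DMSO ≤0.1%.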

[5] = target: T1, Voltage-dependent T-type calcium channel subunit alpha-1H; test: Inhibition of GFP-fused Cav3.2-alpha1 (unknown origin) expressed in human tsA-201 cells assessed as half activation potential at 3 uM at holding potential of -110 mV by whole cell patch clamp method (reference value: -32.07 +/- 0.8 mV); type: cell-based
[6] = target: T1, Voltage-dependent T-type calcium channel subunit alpha-1H; test: Inhibition of GFP-fused Cav3.2-alpha1 (unknown origin) expressed in human tsA-201 cells assessed as half inactivation potential for steady state inactivation curve at 3 uM at holding potential of -110 mV by whole cell patch clamp method (reference value: -47.6 +/- 0.87 mV); type: cell-based
[7] = target: T1, Voltage-dependent T-type calcium channel subunit alpha-1H; test: Inhibition of GFP-fused Cav3.2-alpha1 (unknown origin) expressed in human tsA-201 cells assessed as time required to reach steady state inhibition at 3 uM at holding potential of -110 mV by whole cell patch clamp method; type: cell-based
[8] = target: Voltage-dependent N-type calcium channel subunit alpha-1B (Homo sapiens) (UniProt Q00975); test: Inhibition of GFP-fused Cav2.2 (unknown origin) expressed in human tsA-201 cells assessed as at 10 uM by whole cell patch clamp method relative to control; type: cell-based; procedure, shortened: as §1
Mus musculus [9] = test: Analgesic activity in formalin-induced nociception C57BL/6J mouse model assessed as reduction in time spent licking and biting formalin injected paw per 10 uL administered intrathecally 20 mins prior to formalin injection measured up to 30 mins post formalin injection; type: functional
Procedure, shortened: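 Adult male C57BL/6J mice (7-9 weeks). Intrathecal pretreatment at 0.3, 1 and 3 µg in 10 µl, or vehicle (1% DMSO in PBS, 10 µl). After 20 min, 20 µl of 1.25% formalin injected intraplantar into right hind paw.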

Mus musculus [10] = test: Analgesic activity in CFA-induced mechanical hyperalgesia C57BL/6J mouse model assessed as mechanical paw withdrawal threshold at 3 ug/10 uL administered intrathecally 2 days after CFA injection measured at 90 to 150 mins post dose; type: functional
Procedure, shortened: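 Adult male C57BL/6J mice (7-9 weeks). Right hind paw given 30 µl CFA intraplantar; 2 days later dosed intrathecally at 3 µg/10 µl, vehicle 1% DMSO in PBS. Thresholds read blinded with digital plantar aesthesiometer at 0, 20, 45, 90 and 150 min, each paw tested three times. n=6 mice per group, mean ± S.E.M, two-way ANOVA with Bonferroni post-hoc.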

[11] = target: T1, Voltage-dependent T-type calcium channel subunit alpha-1H; test: Inhibition of GFP-fused Cav3.2-alpha1 (unknown origin) expressed in human tsA-201 cells assessed as half activation potential at 1 uM at holding potential of -110 mV by whole cell patch clamp method (reference value: -30.84 +/- 0.46 mV); type: cell-based
[12] = target: T1, Voltage-dependent T-type calcium channel subunit alpha-1H; test: Inhibition of GFP-fused Cav3.2-alpha1 (unknown origin) expressed in human tsA-201 cells assessed as half inactivation potential for steady state inactivation curve at 1 uM at holding potential of -110 mV by whole cell patch clamp method (reference value: -46.27 +/- 0.57 mV); type: cell-based
[13] = target: T1, Voltage-dependent T-type calcium channel subunit alpha-1H; test: Inhibition of GFP-fused Cav3.2-alpha1 (unknown origin) expressed in human tsA-201 cells assessed as time required to reach steady state inhibition at 1 uM at holding potential of -110 mV by whole cell patch clamp method; type: cell-based
Mus musculus [14] = test: Analgesic activity in CFA-induced mechanical hyperalgesia C57BL/6J mouse model assessed as mechanical paw withdrawal threshold at 1 ug/10 uL administered intrathecally 2 days after CFA injection measured at 20 to 150 mins post dose; type: functional
Procedure, shortened: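 C57BL/6J male mice, 7-9 weeks; 30 µl CFA injected into right hind paw; 2 days later single intrathecal dose with vehicle 1% DMSO in PBS. Paw withdrawal threshold measured blinded by digital plantar aesthesiometer at 0, 20, 45, 90 and 150 min after dosing, after ≥1 h habituation. Each paw stimulated three times. n=6 per group; mean ± S.E.M, two-way ANOVA with Bonferroni test.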

Row | inhibition [1] | SMILES | inhibition (INH) [2] | inhibition at 10 µM [3] | also measured
1 | 70 to 95% | CCOC(=O)C1=C(C)NC(=O)N(CCC(=O)N/N=C2/SCC(=O)N2c2ccc(C)cc2)C1c1cccc([N+](=O)[O-])c1 (centres undefined) |  |  | 
2 | inactive | CCOC(=O)C1=C(C)NC(=O)N(CC/C(=N/N(C(C)=O)C(C)=O)OC(C)=O)C1c1cccc([N+](=O)[O-])c1 (centres undefined) | Not Active |  | 
3 | inactive | CCOC(=O)C1=C(C)NC(=O)N(CCC(=O)n2nc(C)cc2C)C1c1cccc([N+](=O)[O-])c1 (centres undefined) | Not Active |  | 
4 | 70 to 95% | CCOC(=O)C1=C(C)NC(=O)N(CCc2nnc(Nc3ccccc3)o2)C1c1cccc([N+](=O)[O-])c1 (centres undefined) | Not Active |  | 
5 | inactive | CCOC(=O)C1=C(C)NC(=O)N(CCC(=O)N/N=C2/SCC(=O)N2c2ccccc2)C1c1cccc([N+](=O)[O-])c1 (centres undefined) | Not Active |  | 
6 | inactive | CCOC(=O)C1=C(C)NC(=O)N(CCC(=O)NNC(=S)Nc2ccccc2)C1c1cccc([N+](=O)[O-])c1 (centres undefined) | Not Active |  | 
7 | 70 to 95% | CCOC(=O)C1=C(C)NC(=O)N(CCC(=O)N/N=C(/C)c2ccccc2)C1c1cccc([N+](=O)[O-])c1 (centres undefined) |  | 60 to 85% | 
8 | 70 to 95% | CCOC(=O)C1=C(C)NC(=O)N(CCC(=O)N/N=C(/C)c2ccc(F)cc2)C1c1cccc([N+](=O)[O-])c1 (centres undefined) |  | 60 to 85% | 
9 | 70 to 95% | CCOC(=O)C1=C(C)NC(=O)N(CCC(=O)N/N=C/C(c2ccccc2)c2ccccc2)C1c1cccc([N+](=O)[O-])c1 (centres undefined) |  | 60 to 85% | 
10 | inactive | CCOC(=O)C1=C(C)NC(=O)N(CCC(=O)N/N=C(/C)C(c2ccccc2)c2ccccc2)C1c1cccc([N+](=O)[O-])c1 (centres undefined) | Not Active |  | 
11 | 70 to 95% | CCOC(=O)C1=C(C)NC(=O)N(CCC(=O)N/N=C(/C)CC(c2ccccc2)c2ccccc2)C1c1cccc([N+](=O)[O-])c1 (centres undefined) |  | 60 to 85% | 
12 | inactive | CCOC(=O)C/C(C)=N\NC(=O)CCN1C(=O)NC(C)=C(C(=O)OCC)C1c1cccc([N+](=O)[O-])c1 (centres undefined) | Not Active |  | 
13 | 70 to 95% | CCOC(=O)C1=C(C)NC(=O)N(CCC(=O)N/N=C\C=C\c2ccccc2)C1c1cccc([N+](=O)[O-])c1 (centres undefined) |  | 60 to 85% | 
14 | 70 to 95% | CCOC(=O)C1=C(C)NC(=O)N(CCc2nnc(Nc3ccccc3)s2)C1c1cccc([N+](=O)[O-])c1 (centres undefined) | Not Active |  | 
15 | 70 to 95% | CCOC(=O)C1=C(C)NC(=O)N(CCC(=O)N/N=C/c2ccc(F)cc2)C1c1cccc([N+](=O)[O-])c1 (centres undefined) |  | 60 to 85% | 
16 | 50% | CCOC(=O)C1=C(C)NC(=O)N(CCC(=O)NNS(=O)(=O)c2ccccc2)C1c1cccc([N+](=O)[O-])c1 (centres undefined) |  | 50% | 
17 | inactive | CCOC(=O)C1=C(C)NC(=O)N(CCC(=O)N/N=c2\scc(-c3ccc(F)cc3)n2-c2ccccc2)C1c1cccc([N+](=O)[O-])c1 (centres undefined) | Not Active |  | 
18 | 50% | CCOC(=O)C1=C(C)NC(=O)N(CCC(=O)N/N=C2/C(=O)Nc3ccccc32)C1c1cccc([N+](=O)[O-])c1 (centres undefined) |  | 50% | 

Row | SMILES | inhibition [1] | inhibition (INH) [2] | inhibition at 10 µM [3] | also measured
19 | CCOC(=O)C1=C(C)NC(=O)N(CCC(=O)N/N=C/c2ccccc2)C1c1cccc([N+](=O)[O-])c1 (centres undefined) | 70 to 95% |  | 60 to 85% | IC50 [4]: 3.39 µM; V1/2 [5]: -29.3 mV; Activity [6]: -48.8 mV; TIME [7]: 0.133 to 0.167 h; inhibition [8]: 31.9%; Activity (Mus musculus [9]): Dose-dependent effect; MED (Mus musculus [9]): 3 µg; Activity (Mus musculus [10]): Active
20 | CCOC(=O)C1=C(C)NC(=O)N(CCC(=O)NNC(=S)NC(c2ccccc2)c2ccccc2)C1c1cccc([N+](=O)[O-])c1 (centres undefined) | 70 to 95% | Not Active |  | IC50 [4]: 0.34 µM; V1/2 [11]: -30.6 mV; Activity [12]: -51.2 mV; TIME [13]: 0.133 to 0.167 h; inhibition [8]: 7.64%; MED (Mus musculus [9]): 1 µg; Activity (Mus musculus [14]): Active
